# In ChEMBL document CHEMBL5620402, “Development of submicromolar 17β-HSD10 inhibitors and their in vitro and in vivo evaluation” (Eur J Med Chem, 2023):
# Legend:
# Sus scrofa = species on record: Sus scrofa; test: Inhibition of pig brain mitochondrial Complex I assessed as rotenone-sensitive rate of the NADH oxidation by measuring activity by spectrophotometric ally method (reference value: 100 + /- 3.3%); design: scale not given: the % may be the effect or the level left; details: Mitochondria
# Outline: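 Sonicated pig brain mitochondria (1 mg/mL protein) were held in 25 mM KH2PO4, 5 mM MgCl2 pH 7.2 with 2 mM KCN. They were incubated with 50 μM drug for 30 min at 30 °C. The reaction was started with coenzyme Q10 and NADH (100 μM each), and A340 was read for 5 min. The rotenone (10 μM)-insensitive background was subtracted. At least three measurements.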
# [1] = Aqueous solubility, logS of the compound at pH 7.4 phosphate buffer by nephelometry assay; format: physicochemical
# Outline: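 Nephelometry of compound suspensions in phosphate buffer pH 7.4. Stock was 160 μg/mL, sonicated and auto-diluted over 0–160 μg/mL, with higher stocks (640 μg/mL, 2.54 mg/mL) used if needed. Wells were shaken 30 s and laser-scanned. Solubility was derived by segmental linear regression.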
# SH-SY5Y [2] = test: Cytotoxicity against human SH-SY5Y cells assessed as change in ATP level at 1 uM measured after 48 hrs by CellTiter-Glo assay; format: toxicity, cell-based
# Outline: (§1)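 HEK293 or SH-SY5Y cells in DMEM with 10% FBS, 2 mM glutamine and NEAA were seeded at 7,500 cells per well and grown 24 h. They were then exposed to 1 or 10 μM compound (final 1% DMSO) for 48 h. ATP was read by CellTiter-Glo luminescence after CellTox Green, normalised to 1% DMSO and 100 μM valinomycin controls. At least two experiments in tetraplicate.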
# [3] = target: T1, Amine oxidase [flavin-containing] B (Sus scrofa, UniProt Q6PLK3); test: Inhibition of pig brain mitochondrial MAO-B using [14C]PEA as substrate incubated for 60 mins by liquid scintillation counting analysis; format: mitochondria, Mitochondria
# T1 sequence (Q6PLK3 whole entry): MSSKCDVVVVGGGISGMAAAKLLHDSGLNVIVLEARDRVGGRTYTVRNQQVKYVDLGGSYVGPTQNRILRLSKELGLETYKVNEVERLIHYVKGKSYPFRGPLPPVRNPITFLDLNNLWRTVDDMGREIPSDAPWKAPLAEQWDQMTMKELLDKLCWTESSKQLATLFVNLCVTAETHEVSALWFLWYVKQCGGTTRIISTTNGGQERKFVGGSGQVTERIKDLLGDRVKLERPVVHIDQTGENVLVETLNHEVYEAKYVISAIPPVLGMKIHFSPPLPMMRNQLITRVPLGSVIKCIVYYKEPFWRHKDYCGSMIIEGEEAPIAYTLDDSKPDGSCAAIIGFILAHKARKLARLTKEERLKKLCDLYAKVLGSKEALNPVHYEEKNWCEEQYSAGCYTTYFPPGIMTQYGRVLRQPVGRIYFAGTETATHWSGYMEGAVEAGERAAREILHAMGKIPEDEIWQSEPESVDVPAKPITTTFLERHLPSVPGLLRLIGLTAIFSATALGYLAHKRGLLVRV
# Outline: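 Pig brain mitochondria were preincubated with drug at 5–7 concentrations (1–1000 μM) for 60 min at 37 °C. Radiolabelled substrate was then added: [3H]5-HT for MAO-A (20 min) or [14C]PEA for MAO-B (1 min). The aldehyde product was counted by liquid scintillation. IC50 came from four-parameter logistic fits; mean ± SE of ≥2 runs.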
# [4] = PBS buffer - Octanol distribution coefficient, logD of the compound at pH 7.4 by UHPLC-DAD-MS analysis; format: physicochemical
# Outline: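 Compound (0.25 mg) was put into 500 μL of a 1:1 water–octanol (logP) or PBS pH 7.4–octanol (logD) mixture. Samples were shaken 30 min and centrifuged 10 min at 10,000 rcf. Each phase was quantified by UHPLC-DAD-MS against calibration lines.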
# [5] = target: T2, 3-hydroxyacyl-CoA dehydrogenase type-2 (Homo sapiens, UniProt Q99714); test: Inhibition of recombinant 17beta-HSD10 (unknown origin) expressed in Escherichia coli BL21 (DE3) assessed as residual activity using acetoacetyl-CoA as substrate by SAAC method
# T2 sequence (Q99714 whole entry): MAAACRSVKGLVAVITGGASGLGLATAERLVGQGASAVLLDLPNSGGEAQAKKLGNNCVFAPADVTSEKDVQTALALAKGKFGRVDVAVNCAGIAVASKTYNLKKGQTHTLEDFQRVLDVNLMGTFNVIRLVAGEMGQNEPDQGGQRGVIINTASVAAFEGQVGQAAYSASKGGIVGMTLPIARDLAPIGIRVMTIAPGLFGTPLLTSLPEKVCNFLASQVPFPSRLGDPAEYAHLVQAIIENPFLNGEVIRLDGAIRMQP
# Outline: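 Recombinant 17β-HSD10 from E. coli BL21(DE3), 0.15 μg, was mixed with 320 μmol/L NADH in 10 mM Tris-HCl pH 7.4 buffer (150 mM NaCl, 1 mM DTT, 0.001% Tween 20, 0.01% BSA). It was preincubated 5 min at 37 °C with inhibitor, then 320 μmol/L acetoacetyl-CoA was added. A340 was followed for 5 min. IC50 came from non-linear regression of ≥3 independent runs in triplicate; Ki was calculated from IC50 per Cer et al.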
# HEK293 = test: Cytotoxicity against human HEK293 cells assessed as change in ATP level at 10 uM measured after 48 hrs by CellTiter-Glo assay; format: toxicity, cell-based; details: hek293, 48 h; outline: as §1
# [6] = target: T3, 3-hydroxyacyl-CoA dehydrogenase type-2 (Homo sapiens) (UniProt Q99714); test: Inhibition of recombinant 17beta-HSD10 (unknown origin) expressed in Escherichia coli BL21 (DE3) assessed as residual activity at 1 uM using acetoacetyl-CoA as substrate by SAAC method relative to control
# T3 sequence (whole entry): T2 sequence (Q99714 whole entry)
# Outline: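 Recombinant 17β-HSD10 from E. coli BL21(DE3), 0.15 μg, was mixed with 320 μmol/L NADH in Tris-HCl pH 7.4 assay buffer. It was preincubated 5 min at 37 °C with 1 or 10 μM inhibitor or vehicle, then 320 μmol/L acetoacetyl-CoA was added. A340 was followed for 5 min. Residual activity is % of control, triplicate mean ± SD, with t-test versus control.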
# [7] = Inhibition of complex I linked mitochondrial respiration in isolated pig brain mitochondria by O2k respirometry; design: species or system Sus scrofa
# Outline: (§2)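 Respirometry (Oxygraph-2k) of purified pig brain cortex mitochondria in state 3. Substrates were malate + pyruvate + ADP (Complex I) or ADP + rotenone + succinate (Complex II). One chamber was titrated with compound (10–20 concentrations, final 1.25–500 μM) and the other with DMSO; rates were expressed relative to DMSO. IC50 came from four-parameter logistic fits.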
# [8] = Inhibition of complex II linked mitochondrial respiration in isolated pig brain mitochondria by O2k respirometry; design: species or system Sus scrofa; outline: as §2
# SH-SY5Y [9] = test: Cytotoxicity against human SH-SY5Y cells assessed as change in ATP level at 10 uM measured after 48 hrs by CellTiter-Glo assay; format: toxicity, cell-based; outline: as §1
SMILES,Activity (Sus scrofa) [%],logS0 [1],Activity (SH-SY5Y [2]),IC50 ([3]; read-out: IC50) [µM],logD [4],IC50 [5] [µM],Ki [5] [µM],Activity (HEK293),Activity [6] [%],IC50 [7] [µM],IC50 [8] [µM],Activity (SH-SY5Y [9]),IC50 [3]
CC(=O)Nc1ccc2nc(NC(=O)Nc3ccc(O)c(Cl)c3)sc2c1,24.3,-4.55,Non-Toxic,120,3.35,0.34,0.25,Non-Toxic,49.5,36.4,27,Non-Toxic,
COc1ccc2nc(NC(=O)Nc3ccc(O)c(C(F)(F)F)c3)sc2c1,5.3,-4.48,,,5.06,0.57,0.44,Non-Toxic,39.8,28,98,Toxic,Not Active
NC(=O)c1ccc2nc(NC(=O)Nc3ccc(O)c(Cl)c3)sc2c1,25.2,-4.78,Non-Toxic,84,3.34,0.84,0.65,Non-Toxic,50,88,,Non-Toxic,
O=C(Nc1ccc(O)c(Cl)c1)Nc1nc2ccc(C(=O)O)cc2s1,87.7,-4.36,Non-Toxic,81,0.75,0.31,0.23,Non-Toxic,50,93,260,Non-Toxic,
